Results on seven molecules are retold here after ChEMBL document CHEMBL1139324, “Chemical modification and biological evaluation of new semisynthetic derivatives of 28,29-Didehydronystatin A1 (S44HP), a genetically engineered antifungal polyene macrolide antibiotic” (J Med Chem, 2009).

Converted amounts (≈) assume the structure as drawn.

The subject of one data set is Aspergillus niger. In words: Antifungal activity against Aspergillus niger ATCC 16404 after 48 hrs by broth microdilution method. It counts as functional. As to conditions: ATCC 16404, 48 h. In a few lines: (§1)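 Susceptibility of filamentous fungi (molds) by broth microdilution per NCCLS M38-A in 96-well microplates. The MIC is read as the lowest inhibitory concentration. It is given as one number when replicate data fully agreed.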
Background: In broth dilution the organism is exposed to a series of concentrations in liquid medium.

The subject of data set [1] is Candida albicans. In words: Antifungal activity against Candida albicans ATCC 10231after 48 hrs by broth microdilution method. As to conditions: ATCC 10231, 48 h. It counts as functional.
The test system of a further data set is Vanrija humicola. The data set can be described thus: Antifungal activity against Cryptococcus humicolus ATCC 9949 after 48 hrs by broth microdilution method. It counts as functional. As to conditions: ATCC 9949, 48 h. A digest of the protocol: (§2)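 Yeast susceptibility by broth microdilution per NCCLS M27-A in 96-well plates. MIC is the lowest concentration inhibiting growth. Where repeat runs fully coincided, a single value is reported.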

The subject of data set [2] is Candida albicans. The data set can be described thus: Antifungal activity against Candida albicans ATCC 14053 after 48 hrs by broth microdilution method. As to conditions: ATCC 14053, 48 h. It counts as functional. In a few lines:
as §2

A further data set deals with Fusarium oxysporum. In words: Antifungal activity against Fusarium oxysporum VKM F-140 after 48 hrs by broth microdilution method. It counts as functional. In a few lines: as §1
A short description of data set [3]: Toxicity against human erythrocytes assessed as hemolytic activity at 5 ug/ml. It counts as cell-based, Erythrocyte. As to conditions: read-out: Activity. A digest of the protocol:
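Lysis of erythrocytes in defibrinated human blood was measured under buffered conditions with compound at 5 µg/mL. Percent hemolysis is the mean of blood samples from two donors.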

The nature of data set [4]: Toxicity in Candida albicans ATCC 14053 infected iv dosed (C57BL/6xDBA/2)F1 B6D2F1 mouse. It counts as organism-based. As to conditions: in vivo.

By MIC is commonly meant the smallest concentration in the dilution series that meets the test's criterion for growth inhibition. One may read the MIC50 as the lowest concentration that inhibits either 50% of growth or 50% of the strains tested, depending on the study. For orientation: MIC90 means an inhibitory concentration at the 90% level, which refers to growth in some studies and to a panel of isolates in others. Lower therefore signals greater potency. On to `C[C@@H]1[C@H](O)[C@@H](C)/C=C/C=C/C=C/C=C/C=C/C=C/C=C/[C@H](O[C@H]2O[C@@H](C)[C@H](O)[C@@H](N)[C@H]2O)C[C@@H]2O[C@](O)(C[C@@H](O)[C@H](O)CC[C@@H](O)C[C@@H](O)C[C@@H](O)CC(=O)O[C@H]1C)C[C@H](O)[C@H]2C(=O)N1CCN(CCO)CC1`, for which the MIC in the data set on Aspergillus niger worked out at 2 µg/mL (≈ 1.93 µM); against Vanrija humicola, 2 µg/mL (≈ 1.93 µM); in the data set with Candida albicans [2] it was 1 µg/mL (≈ 0.965 µM); in the data set with Fusarium oxysporum, 4 µg/mL (≈ 3.86 µM). In addition, the MIC50 in the data set with Candida albicans [1] was found to be 0.13 µg/mL (≈ 0.125 µM). The molecule also showed an MIC90 against Candida albicans [1] of 0.52 µg/mL (≈ 0.502 µM). In data set [3], the hemolysis at 5 ug/ml worked out at 2%.

`CCOC(=O)CNC(=O)[C@H]1[C@@H]2C[C@@H](O[C@H]3O[C@@H](C)[C@H](O)[C@@H](N)[C@H]3O)/C=C/C=C/C=C/C=C/C=C/C=C/C=C/[C@H](C)[C@@H](O)[C@@H](C)[C@H](C)OC(=O)C[C@H](O)C[C@H](O)C[C@H](O)CC[C@@H](O)[C@H](O)C[C@](O)(C[C@@H]1O)O2`: the MIC stood at 2 µg/mL (≈ 1.98 µM) against Aspergillus niger, 1 µg/mL (≈ 0.991 µM) against Vanrija humicola, 1 µg/mL (≈ 0.991 µM) against Candida albicans [2] and 4 µg/mL (≈ 3.96 µM) in the data set on Fusarium oxysporum. The molecule further gave an MIC50 in the data set on Candida albicans [1] of 0.15 µg/mL (≈ 0.149 µM). In the data set on Candida albicans [1], the MIC90 turned out to be 0.36 µg/mL (≈ 0.357 µM). Also, the hemolysis at 5 ug/ml in data set [3] stood at 38%.

With `C[C@@H]1[C@H](O)[C@@H](C)/C=C/C=C/C=C/C=C/C=C/C=C/C=C/[C@H](O[C@H]2O[C@@H](C)[C@H](O)[C@@H](N)[C@H]2O)C[C@@H]2O[C@](O)(C[C@@H](O)[C@H](O)CC[C@@H](O)C[C@@H](O)C[C@@H](O)CC(=O)O[C@H]1C)C[C@H](O)[C@H]2C(=O)NCCCO`, the MIC is 2 µg/mL (≈ 2.04 µM) with Aspergillus niger, 1 µg/mL (≈ 1.02 µM) with Vanrija humicola, 1 µg/mL (≈ 1.02 µM) in the data set with Candida albicans [2] and 2 µg/mL (≈ 2.04 µM) against Fusarium oxysporum. This molecule came in with an MIC50 with Candida albicans [1] of 0.09 µg/mL (≈ 0.0917 µM). The molecule also had an MIC90 in the data set with Candida albicans [1] of 0.27 µg/mL (≈ 0.275 µM). Further, in data set [3], the hemolysis at 5 ug/ml stood at 4%.

Usually LD50 stands for the dose at which mortality reaches 50%. Regarding `C[C@@H]1[C@H](O)[C@@H](C)/C=C/C=C/C=C/C=C/C=C/C=C/C=C/[C@H](O[C@H]2O[C@@H](C)[C@H](O)[C@@H](N)[C@H]2O)C[C@@H]2O[C@](O)(C[C@@H](O)[C@H](O)CC[C@@H](O)C[C@@H](O)C[C@@H](O)CC(=O)O[C@H]1C)C[C@H](O)[C@H]2C(=O)O`, the MIC was 1 µg/mL (≈ 1.08 µM) against Aspergillus niger, 1 µg/mL (≈ 1.08 µM) against Vanrija humicola, 1 µg/mL (≈ 1.08 µM) against Candida albicans [2] and 4 µg/mL (≈ 4.33 µM) with Fusarium oxysporum. Besides, the LD50 in data set [4] stood at 2.2 mg/kg. Moreover, the MTD in data set [4] was 0.64 mg/kg. This molecule showed an MIC50 in the data set on Candida albicans [1] of 0.12 µg/mL (≈ 0.13 µM). In the data set with Candida albicans [1], the MIC90 is 0.4 µg/mL (≈ 0.433 µM). Moreover, the hemolysis at 5 ug/ml in data set [3] worked out at 41%.

Take `C[C@@H]1[C@H](O)[C@@H](C)/C=C/C=C/C=C/C=C/C=C/C=C/C=C/[C@H](O[C@H]2O[C@@H](C)[C@H](O)[C@@H](N)[C@H]2O)C[C@@H]2O[C@](O)(C[C@@H](O)[C@H](O)CC[C@@H](O)C[C@@H](O)C[C@@H](O)CC(=O)O[C@H]1C)C[C@H](O)[C@H]2C(=O)NCCCN(C)C`: the MIC worked out at 2 µg/mL (≈ 1.98 µM) in the data set on Aspergillus niger, 1 µg/mL (≈ 0.992 µM) against Vanrija humicola, 1 µg/mL (≈ 0.992 µM) against Candida albicans [2] and 2 µg/mL (≈ 1.98 µM) against Fusarium oxysporum. This molecule came in with an LD50 in data set [4] of 16.4 mg/kg. In data set [4], this molecule returned an MTD of 11.9 mg/kg. The molecule further came in with an MIC50 against Candida albicans [1] of 0.08 µg/mL (≈ 0.0793 µM). Also, the MIC90 in the data set on Candida albicans [1] came out at 0.3 µg/mL (≈ 0.298 µM). For the same molecule, the hemolysis at 5 ug/ml in data set [3] is 2%.

`C[C@@H]1[C@H](O)[C@@H](C)/C=C/C=C/C=C/C=C/C=C/C=C/C=C/[C@H](O[C@H]2O[C@@H](C)[C@H](O)[C@@H](N(CCCN)CCCN)[C@H]2O)C[C@@H]2O[C@](O)(C[C@@H](O)[C@H](O)CC[C@@H](O)C[C@@H](O)C[C@@H](O)CC(=O)O[C@H]1C)C[C@H](O)[C@H]2C(=O)O`: the MIC in the data set on Aspergillus niger, against Vanrija humicola, in the data set on Candida albicans [2] and against Fusarium oxysporum was 1 µg/mL (≈ 0.963 µM) throughout. This molecule showed an MIC50 in the data set on Candida albicans [1] of 0.04 µg/mL (≈ 0.0385 µM). Also, in the data set on Candida albicans [1], the MIC90 came out at 0.13 µg/mL (≈ 0.125 µM). The hemolysis at 5 ug/ml in data set [3] is 15%.

Consider `C[C@@H]1[C@H](O)[C@@H](C)/C=C/C=C/C=C/C=C/C=C/C=C/C=C/[C@H](O[C@@H]2O[C@H](C)[C@@H](O)[C@H](N)[C@@H]2O)C[C@@H]2O[C@](O)(C[C@@H](O)C[C@@H](O)[C@H](O)CC[C@@H](O)C[C@@H](O)CC(=O)O[C@H]1C)C[C@H](O)[C@H]2C(=O)O` [AMPHOTERICIN B], for which the MIC is 1 µg/mL (≈ 1.08 µM) against Aspergillus niger, 1 µg/mL (≈ 1.08 µM) against Vanrija humicola, 1 µg/mL (≈ 1.08 µM) in the data set with Candida albicans [2] and 4 µg/mL (≈ 4.33 µM) with Fusarium oxysporum. The molecule also returned an LD50 in data set [4] of 2.8 mg/kg. The molecule further had an MTD in data set [4] of 2.01 mg/kg. Further, in the data set with Candida albicans [1], the MIC50 is 0.11 µg/mL (≈ 0.119 µM). The MIC90 with Candida albicans [1] stood at 0.36 µg/mL (≈ 0.39 µM). Also, in data set [3], the hemolysis at 5 ug/ml was 30%.
